Assay results from ChEMBL document CHEMBL3621160, “Pseudosaccharin amines as potent and selective KV1.5 blockers” (Bioorg Med Chem Lett, 2015).

Key:
[1] = target: Phosphodiesterase 4 (Homo sapiens) (UniProt P27815+Q08499+Q07343+Q08493); assay: Inhibition of human PDE4 at 10 uM relative to control; format: protein assay
Method in brief: (§1)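 Screening panel of over 37 receptors and enzymes relevant to cardiovascular effects or toxicity. Each target was tested at a single concentration of 10 µM, with % activity reported.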

[2] = target: Sodium-dependent noradrenaline transporter (Homo sapiens) (UniProt P23975); assay: Inhibition of human NET at 10 uM relative to control; method in brief: as §1
[3] = target: 5-hydroxytryptamine receptor 2B (Homo sapiens) (UniProt P41595); assay: Inhibition of human 5HT-2B receptor at 10 uM relative to control; method in brief: as §1
[4] = target: Phosphodiesterase 3 (Homo sapiens) (UniProt Q14432+Q13370); assay: Inhibition of human PDE3 at 10 uM relative to control; format: protein assay
MAO-B = MAO-B (Homo sapiens, UniProt P27338); assay: Inhibition of human MAOB at 10 uM relative to control; method in brief: as §1
[5] = target: Carnitine O-palmitoyltransferase 1, liver isoform (Rattus norvegicus) (UniProt P32198); assay: Inhibition of rat carnitine palmitoyltransferase-1 at 10 uM relative to control; method in brief: as §1
Rattus norvegicus [6] = organism: Rattus norvegicus; assay: Inhibition of rat opioid receptor at 10 uM relative to control
Method in brief: (§2)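 Single-concentration screen at 10 µM across a panel of over 37 receptors and enzymes linked to cardiovascular effects or toxicity. Read-out is percent activity.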

[7] = target: Adrenergic receptor beta (Rattus norvegicus) (UniProt P18090+P10608+P26255); assay: Inhibition of rat beta adrenergic receptor at 10 uM relative to control; method in brief: as §1
[8] = target: Acetylcholinesterase (Homo sapiens) (UniProt P22303); assay: Inhibition of human acetylcholinesterase at 10 uM relative to control
[9] = target: Histamine H2 receptor (Homo sapiens) (UniProt P25021); assay: Inhibition of human histamine H2 receptor at 10 uM relative to control; method in brief: as §1
[10] = Oral bioavailability in rat at 5 mg/kg; format: ADME, organism-based; details: in vivo
Method in brief: (§3)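 Rats (3 per compound) received intra-arterial infusion over 10 min or oral gavage. Vehicle for both routes was 40% PEG 400, 40% water and 20% ethanol. Values are means of 3 animals.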

[11] = target: Adrenergic receptor alpha-1 (Rattus norvegicus) (UniProt P15823+P23944+P43140); assay: Inhibition of rat alpha-1 adrenergic receptor at 10 uM relative to control; method in brief: as §1
[12] = target: Androgen receptor (Rattus norvegicus) (UniProt P15207); assay: Inhibition of rat testosterone receptor at 10 uM relative to control; method in brief: as §1
Rattus norvegicus [13] = organism: Rattus norvegicus; assay: Inhibition of rat N-methyl D-aspartate receptor phencyclidine binding site at 10 uM relative to control; method in brief: as §2
Oryctolagus cuniculus [14] = organism: Oryctolagus cuniculus; assay: Induction of […] effective refractory period prolongation in rabbit; format: functional
Method in brief: (§4)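 Rabbits were dosed at 0.3, 1.0 and 3.0 mg/Kg. Effective refractory period was measured in atrium and ventricle, and blood pressure was recorded. The plasma concentration giving 20% atrial ERP prolongation (EC20) was calculated.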

MAO-A = MAO-A (Homo sapiens, UniProt P21397); assay: Inhibition of human MAOA at 10 uM relative to control; method in brief: as §1
[15] = target: Mu-type opioid receptor (Homo sapiens) (UniProt P35372); assay: Inhibition of human mu opioid receptor at 10 uM relative to control; method in brief: as §1
[16] = Volume of distribution at steady state in rat at 2 mg/kg administered as intra-arterial infusion for 10 mins and 5 mg/kg, po; format: ADME, organism-based; details: in vivo, read-out: Vdss
Method in brief: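 Rat PK: 2.0 mg/kg by intra-arterial infusion over 10 min and 5.0 mg/kg by oral gavage, vehicle 40% PEG 400, 40% water, 20% ethanol for both routes; Vss from 3 animals, reported as mean.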

[17] = Clearance in rat at 2 mg/kg administered as intra-arterial infusion for 10 mins and 5 mg/kg, po; format: ADME, organism-based; details: in vivo, iv; method in brief: as §3
[18] = Half life in rat at 2 mg/kg administered as intra-arterial infusion for 10 mins and 5 mg/kg, po; format: ADME, organism-based; details: in vivo; method in brief: as §3
Homo sapiens [19] = organism: Homo sapiens; assay: Inhibition of human nicotinic acetylcholine receptor at 10 uM relative to control; method in brief: as §2
Rattus norvegicus [20] = assay: Induction of QT interval prolongation in rat at 3 mg/kg, iv administered as infusion for 5 mins by ECG analysis; format: functional
Method in brief: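 Rats were dosed at 3 mg/Kg. Block of IKur was read as the percent change in the ECG QT interval; mean blood pressure and plasma concentration were recorded alongside. Values are means of 2-4 experiments.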

[21] = Metabolic stability in rat liver microsomes assessed as compound remaining at 3 uM after 10 mins; format: ADME; details: read-out: Stability
Method in brief: (§5)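 Parent compound at 3 µM was incubated 10 min in human, rat or mouse liver microsomes with appropriate co-factors. Read-out is percent of parent remaining.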

[22] = target: Glucocorticoid receptor (Rattus norvegicus) (UniProt P06536); assay: Inhibition of rat glucocorticoid receptor at 10 uM relative to control; method in brief: as §1
[23] = target: Adrenergic receptor alpha-2 (Rattus norvegicus) (UniProt P22086+P19328+P22909); assay: Inhibition of rat alpha-2 adrenergic receptor at 10 uM relative to control; method in brief: as §1
[24] = target: Potassium voltage-gated channel subfamily A member 5 (Homo sapiens, UniProt P22460); assay: Inhibition of human KV1.5 expressed in mouse L929 cells assessed as decrease in ultrarapid potassium current amplitude; format: cell-based
Method in brief: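 Potassium current block was measured in mouse fibroblast L929 cells expressing human KV1.5. IC50 values are means of 2-4 experiments.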

hERG (KCNH2) = hERG (KCNH2) (Homo sapiens, UniProt Q12809); assay: Inhibition of human ERG at 10 uM relative to control; method in brief: as §1
[25] = target: Progesterone receptor (Homo sapiens) (UniProt P06401); assay: Inhibition of human progesterone B receptor at 10 uM relative to control; method in brief: as §1
Homo sapiens [26] = organism: Homo sapiens; assay: Inhibition of calcium channel (unknown origin) at 10 uM relative to control
Method in brief: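 Calcium (ICa) and sodium (INa) currents were measured as percent inhibition at a single concentration of 10 µM. Values are means of 2-4 experiments.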

Rattus norvegicus [27] = assay: Toxicity in rat assessed as increase in blood pressure at 3 mg/kg, iv administered as infusion for 5 mins; format: organism-based; details: in vivo
Method in brief: (§6)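 Rats were dosed at 3 mg/Kg. QT interval on ECG, mean blood pressure (% change) and plasma concentration were measured. Values are means of 2-4 experiments.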

[28] = target: D(2) dopamine receptor (Homo sapiens) (UniProt P14416); assay: Inhibition of human dopamine D2S receptor at 10 uM relative to control; method in brief: as §1
Oryctolagus cuniculus [29] = organism: Oryctolagus cuniculus; assay: Toxicity in rabbit assessed as effect on ventricular effective refractory period; format: organism-based, Cardiac ventricle; details: in vivo; method in brief: as §4
[30] = target: Estrogen receptor (Homo sapiens) (UniProt P03372); assay: Inhibition of human ER-alpha at 10 uM relative to control; method in brief: as §1
[31] = Plasma concentration in rat at 3 mg/kg, iv administered as infusion for 5 mins; format: ADME, organism-based; method in brief: as §6
Oryctolagus cuniculus [32] = assay: Toxicity in rabbit assessed as increase in blood pressure at 0.3 to 3 mg/kg; format: organism-based; details: in vivo; method in brief: as §4
[33] = Metabolic stability in mouse liver microsomes assessed as compound remaining at 3 uM after 10 mins; format: ADME; details: read-out: Stability; method in brief: as §5
[34] = AUC in rat at 5 mg/kg, po; format: ADME, organism-based; details: in vivo; method in brief: as §3

Androgen receptor (Rattus norvegicus), sequence (P15207 whole entry S389L): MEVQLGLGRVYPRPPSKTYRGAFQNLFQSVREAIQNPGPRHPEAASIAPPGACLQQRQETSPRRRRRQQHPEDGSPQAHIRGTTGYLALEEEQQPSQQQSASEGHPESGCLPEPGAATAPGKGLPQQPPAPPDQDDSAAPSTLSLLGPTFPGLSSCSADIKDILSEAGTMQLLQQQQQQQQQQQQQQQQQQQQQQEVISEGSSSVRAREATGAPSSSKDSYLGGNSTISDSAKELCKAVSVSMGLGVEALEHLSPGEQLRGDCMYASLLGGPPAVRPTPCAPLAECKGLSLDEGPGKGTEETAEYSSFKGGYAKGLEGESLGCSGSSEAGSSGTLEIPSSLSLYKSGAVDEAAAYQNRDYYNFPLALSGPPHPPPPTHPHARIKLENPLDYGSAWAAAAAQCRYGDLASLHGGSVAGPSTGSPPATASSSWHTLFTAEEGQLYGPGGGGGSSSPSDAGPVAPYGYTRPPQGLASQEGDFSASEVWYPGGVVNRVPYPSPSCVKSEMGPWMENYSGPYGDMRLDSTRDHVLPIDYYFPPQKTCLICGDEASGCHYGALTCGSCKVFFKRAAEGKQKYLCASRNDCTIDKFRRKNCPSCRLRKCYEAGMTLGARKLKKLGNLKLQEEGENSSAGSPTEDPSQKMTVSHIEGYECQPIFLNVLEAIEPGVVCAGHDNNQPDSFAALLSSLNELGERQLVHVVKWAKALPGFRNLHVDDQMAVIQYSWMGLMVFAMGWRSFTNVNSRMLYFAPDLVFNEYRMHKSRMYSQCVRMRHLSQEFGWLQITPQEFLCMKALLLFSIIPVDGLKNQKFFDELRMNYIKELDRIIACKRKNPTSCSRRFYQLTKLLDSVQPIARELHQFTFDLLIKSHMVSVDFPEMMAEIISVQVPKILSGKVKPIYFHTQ
Potassium voltage-gated channel subfamily A member 5, sequence (P22460 whole entry): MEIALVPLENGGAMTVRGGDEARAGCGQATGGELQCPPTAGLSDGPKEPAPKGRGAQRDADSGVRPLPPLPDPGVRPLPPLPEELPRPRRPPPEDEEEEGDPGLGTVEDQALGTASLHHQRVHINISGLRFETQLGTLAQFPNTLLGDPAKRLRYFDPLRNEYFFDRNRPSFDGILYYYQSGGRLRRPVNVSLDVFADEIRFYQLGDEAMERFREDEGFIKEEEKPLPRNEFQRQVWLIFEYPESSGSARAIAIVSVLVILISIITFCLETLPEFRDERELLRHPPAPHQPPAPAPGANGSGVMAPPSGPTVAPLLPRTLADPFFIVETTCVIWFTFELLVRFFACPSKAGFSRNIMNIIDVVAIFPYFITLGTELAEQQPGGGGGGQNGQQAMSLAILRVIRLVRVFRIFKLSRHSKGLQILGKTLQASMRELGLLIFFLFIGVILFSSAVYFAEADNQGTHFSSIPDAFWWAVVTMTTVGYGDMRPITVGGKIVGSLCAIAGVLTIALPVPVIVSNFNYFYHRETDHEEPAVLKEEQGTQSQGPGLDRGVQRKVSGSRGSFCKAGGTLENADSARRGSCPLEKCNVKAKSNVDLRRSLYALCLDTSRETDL
Sodium-dependent noradrenaline transporter (Homo sapiens), sequence (P23975 whole entry): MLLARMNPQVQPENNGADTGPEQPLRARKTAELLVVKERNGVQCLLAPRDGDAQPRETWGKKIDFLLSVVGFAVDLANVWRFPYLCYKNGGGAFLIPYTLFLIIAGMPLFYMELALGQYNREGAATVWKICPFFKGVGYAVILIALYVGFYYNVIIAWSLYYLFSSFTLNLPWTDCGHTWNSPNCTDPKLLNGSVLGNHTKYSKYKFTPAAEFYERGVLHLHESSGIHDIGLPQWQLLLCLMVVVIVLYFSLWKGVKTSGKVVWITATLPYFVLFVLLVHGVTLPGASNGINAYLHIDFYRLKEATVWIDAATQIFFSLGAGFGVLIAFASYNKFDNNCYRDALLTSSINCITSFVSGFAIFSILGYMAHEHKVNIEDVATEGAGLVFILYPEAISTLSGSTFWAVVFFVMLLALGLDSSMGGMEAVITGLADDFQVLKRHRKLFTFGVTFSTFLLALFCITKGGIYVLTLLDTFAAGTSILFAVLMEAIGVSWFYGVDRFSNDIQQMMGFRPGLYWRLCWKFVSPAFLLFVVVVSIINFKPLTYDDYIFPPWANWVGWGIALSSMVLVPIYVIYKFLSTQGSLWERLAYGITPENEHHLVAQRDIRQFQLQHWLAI
5-hydroxytryptamine receptor 2B (Homo sapiens), sequence (P41595 whole entry): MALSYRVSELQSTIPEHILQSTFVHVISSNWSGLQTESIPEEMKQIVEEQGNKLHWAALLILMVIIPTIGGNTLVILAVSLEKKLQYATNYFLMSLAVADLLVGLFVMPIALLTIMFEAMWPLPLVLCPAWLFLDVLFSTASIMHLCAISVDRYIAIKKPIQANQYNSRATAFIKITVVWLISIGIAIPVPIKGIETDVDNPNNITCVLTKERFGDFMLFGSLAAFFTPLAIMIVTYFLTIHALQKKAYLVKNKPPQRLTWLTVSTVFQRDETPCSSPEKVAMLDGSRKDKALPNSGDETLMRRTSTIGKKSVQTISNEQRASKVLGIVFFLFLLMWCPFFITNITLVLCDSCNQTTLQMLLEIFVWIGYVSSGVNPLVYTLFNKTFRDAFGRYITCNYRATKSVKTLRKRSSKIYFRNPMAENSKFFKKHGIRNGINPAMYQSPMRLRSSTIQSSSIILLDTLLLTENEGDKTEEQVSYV
Acetylcholinesterase (Homo sapiens), sequence (P22303 whole entry): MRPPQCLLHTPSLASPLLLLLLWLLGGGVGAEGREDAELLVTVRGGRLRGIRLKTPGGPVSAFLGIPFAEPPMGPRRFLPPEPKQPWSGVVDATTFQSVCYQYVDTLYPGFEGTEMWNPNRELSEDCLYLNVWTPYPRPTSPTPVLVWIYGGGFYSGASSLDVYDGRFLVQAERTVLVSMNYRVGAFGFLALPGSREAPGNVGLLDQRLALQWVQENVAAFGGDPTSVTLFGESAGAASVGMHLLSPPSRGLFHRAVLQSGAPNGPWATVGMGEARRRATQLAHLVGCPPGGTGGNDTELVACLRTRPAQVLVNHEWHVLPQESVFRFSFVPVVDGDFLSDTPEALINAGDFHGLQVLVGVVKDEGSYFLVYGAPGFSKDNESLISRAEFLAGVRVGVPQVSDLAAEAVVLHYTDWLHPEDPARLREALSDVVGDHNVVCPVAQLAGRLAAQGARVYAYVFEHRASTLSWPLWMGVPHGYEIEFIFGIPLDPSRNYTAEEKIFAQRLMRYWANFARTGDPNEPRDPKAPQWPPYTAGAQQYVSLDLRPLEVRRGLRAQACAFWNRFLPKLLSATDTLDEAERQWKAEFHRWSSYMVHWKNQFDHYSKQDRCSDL
hERG (KCNH2), sequence (Q12809 whole entry): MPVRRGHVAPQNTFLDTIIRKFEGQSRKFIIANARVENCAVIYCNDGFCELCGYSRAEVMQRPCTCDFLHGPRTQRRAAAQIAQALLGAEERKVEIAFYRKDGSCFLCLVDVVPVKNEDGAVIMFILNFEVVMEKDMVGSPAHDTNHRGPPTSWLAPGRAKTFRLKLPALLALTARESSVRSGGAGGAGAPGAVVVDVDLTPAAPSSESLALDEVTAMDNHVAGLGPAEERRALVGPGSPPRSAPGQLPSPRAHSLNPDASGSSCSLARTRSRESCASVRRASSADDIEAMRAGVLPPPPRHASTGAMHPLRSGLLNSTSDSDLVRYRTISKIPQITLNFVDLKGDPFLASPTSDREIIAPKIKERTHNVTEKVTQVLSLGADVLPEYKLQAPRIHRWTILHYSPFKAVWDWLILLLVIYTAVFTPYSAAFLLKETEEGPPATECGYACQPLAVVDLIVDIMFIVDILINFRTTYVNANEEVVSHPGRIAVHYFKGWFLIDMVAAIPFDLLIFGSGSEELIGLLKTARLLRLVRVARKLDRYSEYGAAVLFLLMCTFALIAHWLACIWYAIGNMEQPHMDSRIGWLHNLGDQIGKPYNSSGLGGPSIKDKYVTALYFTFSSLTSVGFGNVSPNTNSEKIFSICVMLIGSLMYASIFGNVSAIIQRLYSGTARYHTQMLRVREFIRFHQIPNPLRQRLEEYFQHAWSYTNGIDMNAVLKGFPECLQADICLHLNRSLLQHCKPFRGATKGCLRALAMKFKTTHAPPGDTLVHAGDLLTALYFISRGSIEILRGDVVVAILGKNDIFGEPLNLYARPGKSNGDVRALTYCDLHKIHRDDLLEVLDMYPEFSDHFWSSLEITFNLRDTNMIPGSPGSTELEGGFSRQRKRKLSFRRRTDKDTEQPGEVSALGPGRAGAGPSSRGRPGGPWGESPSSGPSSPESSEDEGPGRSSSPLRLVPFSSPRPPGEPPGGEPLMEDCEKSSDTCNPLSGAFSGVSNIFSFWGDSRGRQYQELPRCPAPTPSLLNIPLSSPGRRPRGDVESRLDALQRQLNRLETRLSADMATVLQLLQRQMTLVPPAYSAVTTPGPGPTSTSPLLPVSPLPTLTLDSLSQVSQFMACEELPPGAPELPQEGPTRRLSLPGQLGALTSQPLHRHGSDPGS
Histamine H2 receptor (Homo sapiens), sequence (P25021 whole entry): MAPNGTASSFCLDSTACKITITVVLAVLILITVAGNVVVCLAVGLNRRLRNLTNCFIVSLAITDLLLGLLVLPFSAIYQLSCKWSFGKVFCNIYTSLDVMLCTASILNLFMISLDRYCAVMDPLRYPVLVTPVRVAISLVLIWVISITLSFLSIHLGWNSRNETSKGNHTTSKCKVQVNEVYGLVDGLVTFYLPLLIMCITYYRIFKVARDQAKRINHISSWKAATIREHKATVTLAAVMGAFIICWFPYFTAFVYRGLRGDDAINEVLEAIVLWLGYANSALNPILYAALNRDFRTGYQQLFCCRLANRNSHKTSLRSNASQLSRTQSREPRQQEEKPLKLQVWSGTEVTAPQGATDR

| SMILES | inhibition [1] [%] | inhibition [2] [%] | inhibition [3] [%] | inhibition [4] [%] | inhibition at 10 µM (MAO-B) [%] | inhibition [5] [%] | inhibition (Rattus norvegicus [6]) [%] | inhibition [7] [%] | inhibition [8] [%] | inhibition [9] [%] | bioavailability [10] [%] | inhibition [11] [%] | inhibition [12] [%] | inhibition (Rattus norvegicus [13]) [%] | EC20 (Oryctolagus cuniculus [14]) [µM] | inhibition at 10 µM (MAO-A) [%] | inhibition [15] [%] | Vd [16] [L/kg] | clearance [17] [L/h/kg] | half-life [18] [h] | also measured |
| --- | --- | --- | --- | --- | --- | --- | --- | --- | --- | --- | --- | --- | --- | --- | --- | --- | --- | --- | --- | --- | --- |
| COc1cccc2c1C(NC[C@]1(c3ccccc3)CC[C@H](O)CC1)=NS2(=O)=O | 26 | 8 | 2 | 53 | 3 | 4 | 23 | -4 | 53 | 19 | 34 | 13 | 2 | -6 | 0.6 | 3 | 0 | 3.2 | 1.62 | 5.1 | inhibition (Homo sapiens [19]): 12%; Activity (Rattus norvegicus [20]): 66%; remaining at 10 min, 3 µM [21]: 68%; inhibition [22]: 14%; inhibition [23]: -6%; IC50 [24]: 0.034 µM; inhibition at 10 µM (hERG (KCNH2)): 54%; inhibition [25]: 6%; inhibition (Homo sapiens [26]): 14%; Activity (Rattus norvegicus [27]): 13%; inhibition [28]: 4%; Activity (Oryctolagus cuniculus [29]): Non-toxic; inhibition [30]: -1%; concentration at 5 min [31]: 153 µM; Activity (Oryctolagus cuniculus [32]): 19%; remaining at 10 min, 3 µM [33]: 53%; AUC [34]: 2700 nM·h |
| COc1cccc2c1C(NC[C@]1(c3ccccc3)CC[C@H](NC(=O)OC(C)C)CC1)=NS2(=O)=O | 25 | 6 | 27 | 15 | 9 | 0 | 64 | 0 | 55 | 19 | 7.2 | -6 | 20 | 2 | <0.7 | 10 | 31 | 0.3 | 0.564 | 0.9 | inhibition (Homo sapiens [19]): 10%; Activity (Rattus norvegicus [20]): 68%; remaining at 10 min, 3 µM [21]: 29%; inhibition [22]: 17%; inhibition [23]: -2%; IC50 [24]: 0.052 µM; inhibition at 10 µM (hERG (KCNH2)): 68%; inhibition [25]: 10%; inhibition (Homo sapiens [26]): 41%; Activity (Rattus norvegicus [27]): 44%; inhibition [28]: -2%; Activity (Oryctolagus cuniculus [29]): Non-toxic; inhibition [30]: 4%; concentration at 5 min [31]: 38 µM; Activity (Oryctolagus cuniculus [32]): 17%; remaining at 10 min, 3 µM [33]: < 1%; AUC [34]: 1800 nM·h |
